Assay results from ChEMBL document CHEMBL1128429, “Synthesis and structure-activity relationships of 6-heterocyclic-substituted purines as inactivation modifiers of cardiac sodium channels” (J Med Chem, 1995).
Active and inactive are the calls of the source.

Key:
[1] = species on record: Oryctolagus cuniculus; experiment: Antiarrhythmic activity was determined by measuring the concentration that produced a 20 ms increase in ERP; no effect at </= 3; assay type: functional, organism-based; conditions: Heart
Outline: (§1)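 Langendorff-perfused rabbit heart, equilibrated 45 min before control. ERP measured after 15 min exposure to each of five cumulative concentrations: single premature stimulus scanning diastole at twice threshold. Concentration giving a 20 ms ERP increase taken from the concentration–response curve; repeated-measures ANOVA, mean change ± SEM.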

[2] = Effective concentration against Xenopus oocytes expressing guinea pig heart Na channel; assay type: functional, cell-based, Cavia porcellus; conditions: oocyte
Outline: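 Guinea pig heart RNA in Xenopus oocytes, voltage clamp at 21–23 °C, integral taken at −10 mV. Three or more concentrations, n ≥ 3 each, one per oocyte. Pooled percent-change data plotted semilogarithmically; EC50 (nM giving 50% integral increase) obtained by linear regression over the range lacking significant current block.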

[3] = system: Sodium channel protein type 5 subunit alpha (Cavia porcellus); experiment: Inactivation process of guinea pig cardiac Na channels expressed in xenopus oocytes was determined by measuring increase in current integral in presence of compound versus control at 10 uM; conditions: oocyte
[4] = Effective concentration against Xenopus oocytes expressing human heart Na channel; assay type: functional, cell-based; conditions: oocyte
Outline: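 HH1 human cardiac Na channel cRNA in oocytes; perfusate Na 140 mM, 21–23 °C, integral taken at −20 mV. At least three concentrations, n ≥ 3 each, single concentration per oocyte. Pooled data gave the EC50 (nM producing 50% integral increase) by linear regression over the lower, non-blocking range.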

[5] = species on record: Oryctolagus cuniculus; experiment: Antiarrhythmic activity was determined by measuring the concentration that produced a 20 ms increase in ERP; assay type: functional, Heart; outline: as §1
[6] = species on record: Oryctolagus cuniculus; experiment: Concentration which increased contractility by 20% in rabbit; no effect at </=3 uM; assay type: functional, organism-based
Outline: (§2)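 Langendorff-perfused rabbit heart, 45 min equilibration, then five cumulative concentrations with 15 min exposure each. Contractility read as dP/dt; the nanomolar concentration raising it by 20% was derived from the concentration–response curve. Repeated-measures ANOVA, mean change from control ± SEM.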

[7] = Inactivation processes of human heart Na channel expressed in Xenopus oocytes as increase in current at 10 uM; assay type: functional, Oocyte
Outline: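 Oocytes injected with cRNA transcribed from human cardiac Na channel (HH1) cDNA. Two-microelectrode voltage clamp at 21–23 °C, perfusion buffer with Na raised to 140 mM. Current integrated at −20 mV after the capacity transient settled. Single 10 μM exposure per oocyte; percent change in integral versus control, ± SEM.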

[8] = species on record: Cavia porcellus; experiment: Effect on inactivation processes of guinea pig cardiac Na channels expressed in Xenopus oocytes was determined by measuring the increase in current integral in the presence of compound Vs control at 10 uM; assay type: functional
Outline: (§3)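 Guinea pig heart RNA injected into defolliculated stage V–VI Xenopus oocytes; two-microelectrode voltage clamp at 21–23 °C with standard HEPES buffer perfusion, pH 7.5. Current integrated at the I–V peak (−10 mV) after the capacity transient settled. One test concentration (10 μM) per oocyte; percent change in integral calculated against that oocyte's control, reported ± SEM.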

[9] = species on record: Oryctolagus cuniculus; experiment: Concentration which increased contractility by 20% in rabbit; assay type: functional; outline: as §2
[10] = species on record: Oryctolagus cuniculus; experiment: Concentration which increased contractility by 20% in rabbit; Negative inotropic effect observed; assay type: functional, organism-based; outline: as §2
[11] = species on record: Oryctolagus cuniculus; experiment: Concentration which increased contractility by 20% in rabbit; no effect; assay type: functional, organism-based; outline: as §2
[12] = system: Oocyte; experiment: Inactivation of guinea pig cardiac Na channel expressed in Xenopus oocytes as increased current at 10 uM; insoluble; assay type: functional, cell-based; conditions: Cavia porcellus; outline: as §3

Row | EC50 [2] [nM] | EC50 [4] [nM] | Structure (SMILES) | Change [3] [%] | EC20 [5] [nM] | Change [7] [%] | further results
1 | > 3000 |  | Cc1cn(-c2ncnc3c2ncn3CC(O)CN2CCN(C(c3ccccc3)c3ccccc3)CC2)cn1 (configuration not stated) | 126 |  |  | EC20 [1]: inactive
2 | 1920 | 2310 | N#Cc1cc2c(OCC(O)CN3CCN(C(c4ccccc4)c4ccccc4)CC3)cccc2[nH]1 (configuration not stated) | 239 | 430 | 174 | dP/dt [6]: inactive
3 |  |  | OC(CN1CCN(C(c2ccccc2)c2ccccc2)CC1)Cn1cnc2c(-c3ccc4ccccc4c3)ncnc21 (configuration not stated) |  |  |  | Change [8]: -66%
4 | 99 | 900 | O[C@@H](CN1CCN(C(c2ccccc2)c2ccccc2)CC1)Cn1cnc2c(-n3cccn3)ncnc21 | 1226 | 18 | 540 | dP/dt [9]: 40 nM
5 | 85 | 290 | O[C@@H](CN1CCN(C(c2ccccc2)c2ccccc2)CC1)Cn1cnc(-n2cccc2)c2ncnc1-2 | 711 | 43 | 540 | dP/dt [9]: 377 nM
6 |  |  | O[C@H](CN1CCN(C(c2ccccc2)c2ccccc2)CC1)Cn1cnc2c(-n3cccc3)ncnc21 | 21 |  |  | EC20 [1]: inactive; dP/dt [10]: inactive
7 | 526 | 2000 | O[C@@H](CN1CCN(C(c2ccccc2)c2ccccc2)CC1)Cn1cnc2c(-c3ccccc3)ncnc21 | 413 | 425 | 128 | dP/dt [11]: inactive
8 |  |  | OC(CN1CCN(C(c2ccc(Cl)cc2)c2ccc(Cl)cc2)CC1)Cn1cnc2c(-n3cccc3)ncnc21 (configuration not stated) |  |  |  | Change [12]: Insoluble
